# ChEMBL document CHEMBL5678798 (Clin Cancer Res, 2009)
# Active and inactive are the calls of the source. The rule behind the calls is not given here.
# Columns and labels:
# [1] = target: Serine/threonine-protein kinase PLK3 (Homo sapiens) (UniProt Q9H4B4); experiment: Inhibition of N-terminal His6-tagged recombinant human Plk3 (19 to 301 residues) expressed in baculovirus infected Sf21 cells at 0.3 uM by filter binding assay relative to control
# [2] = target: Calcium/calmodulin-dependent protein kinase kinase 2 (Homo sapiens, UniProt Q96RR4); experiment: Inhibition of CAMKK2 (unknown origin)
# [3] = target: Macrophage colony-stimulating factor 1 receptor (Homo sapiens) (UniProt P07333); experiment: Inhibition of N-terminal His6-tagged recombinant human Fms (538 to end residues) expressed in baculovirus infected Sf21 cells at 0.3 uM by filter binding assay relative to control
# [4] = target: Serine/threonine-protein kinase D1 (Homo sapiens) (UniProt Q15139); experiment: Inhibition of N-terminal His6-tagged recombinant full-length human PKCmu expressed in Sf21 cells at 3 uM by filter binding assay relative to control
# Outline: (§1)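 Outsourced single-concentration screen in a commercial panel of 233 protein kinases, run as radiometric filter-binding activity assays. Test agent was tested at 0.3 or 3 µmol/L, as given in each line, from a 10 mmol/L DMSO stock. Activity is expressed as percent inhibition relative to control.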
# [5] = target: Vascular endothelial growth factor receptor 2 (Homo sapiens, UniProt P35968); experiment: Inhibition of VEGFR2 (unknown origin)
# [6] = target: Serine/threonine-protein kinase BRSK1 (Homo sapiens) (UniProt Q8TDC3); experiment: Inhibition of N-terminal 6His-tagged recombinant human BrSK1 (2 to end residues) expressed in baculovirus infected Sf21 cells at 0.3 uM by filter binding assay relative to control
# Outline: (§2)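 KinaseProfiler panel of 233 kinases: radiometric filter-binding activity assays with compound at 0.3 or 3 µmol/L. Read-out is percent inhibition.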
# MCF7 = experiment: Induction of cell cycle arrest in human MCF7 cells assessed as increase in cells accumulation at G1 phase at 0.03 to 10 uM incubated for 24 to 48 hrs by propidium iodide staining based flow cytometric analysis; type: functional; settings: dose 0.03-10 µM, time lower 24.0 hrs, time upper […]
# Outline: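 COLO 205, MCF-7 or NCI-H929 cells seeded in 96-well plates overnight at 37°C, then exposed to DMSO or increasing compound concentrations for 24 or 48 h. Fixed and stained with propidium iodide (Vindelov method), then analysed by flow cytometry for sub-G1, G1, S and G2-M fractions. Experiment repeated twice.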
# KMS-12-BM = experiment: Antiproliferative activity against human KMS-12-BM cells assessed as reduction in cell viability after 72 hrs by CellTiter-Glo assay; type: functional, cell-based
# Outline: (§3)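 Cells seeded in 96-well plates, left overnight at 37°C, then exposed to a range of test concentrations for 72 h. Viability read by CellTiter-Glo luminescence; IC50 from four-parameter curve fit. Lines kept at 37°C, 5% CO2, in recommended growth medium.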
# [7] = target: Death-associated protein kinase 2 (Homo sapiens) (UniProt Q9UIK4); experiment: Inhibition of N-terminal GST-tagged recombinant human full length DAPK2 expressed in baculovirus infected Sf21 cells at 3 uM by filter binding assay relative to control; outline: as §1
# [8] = target: Fibroblast growth factor receptor 4 (Homo sapiens) (UniProt P22455); experiment: Inhibition of N-terminal His6-tagged recombinant human FGFR4 (442 to 755 residues) expressed in baculovirus infected Sf21 cells at 0.3 uM by filter binding assay relative to control
# [9] = target: Activated CDC42 kinase 1 (Homo sapiens) (UniProt Q07912); experiment: Inhibition of N-terminal GST-tagged recombinant human ACK1 (1 to 389 residues) expressed in baculovirus infected Sf21 cells at 3 uM by filter binding assay relative to control; outline: as §1
# [10] = target: Homeodomain-interacting protein kinase 2 (Homo sapiens) (UniProt Q9H2X6); experiment: Inhibition of N-terminal His6-tagged recombinant human HIPK2 (165 to 564 residues) expressed in baculovirus infected Sf21 cells at 3 uM by filter binding assay relative to control
# Homo sapiens = species on record: Homo sapiens; experiment: Inhibition of N-terminal GST-tagged recombinant human MAPK1 expressed in Escherichia coli at 3 uM by filter binding assay relative to control; outline: as §1
# [11] = target: Activin receptor type-1B (Homo sapiens) (UniProt P36896); experiment: Inhibition of N-terminal GST-tagged recombinant human ALK4 (150 to end residues) expressed in baculovirus infected Sf21 cells at 3 uM by filter binding assay relative to control; outline: as §1
# [12] = target: Dual specificity tyrosine-phosphorylation-regulated kinase 2 (Homo sapiens) (UniProt Q92630); experiment: Inhibition of 6His-tagged recombinant full-length human DYRK2 expressed in baculovirus infected Sf21 cells at 3 uM by filter binding assay relative to control; outline: as §2
# [13] = target: Serine/threonine-protein kinase TAO2 (Homo sapiens) (UniProt Q9UL54); experiment: Inhibition of N-terminal 6His-tagged recombinant human TAO2 expressed in Sf21 cells at 0.3 uM by filter binding assay relative to control; outline: as §1
# [14] = target: Protein kinase C epsilon type (Homo sapiens, UniProt Q02156); experiment: Inhibition of PKCepsilon (unknown origin)
# [15] = target: Glycogen synthase kinase-3 alpha (Homo sapiens) (UniProt P49840); experiment: Inhibition of N-terminal His6-tagged recombinant human GSK3alpha (2 to end residues) expressed in Sf21 cells at 0.3 uM by filter binding assay relative to control
# [16] = target: Testis-specific serine/threonine-protein kinase 1 (Homo sapiens) (UniProt Q9BXA7); experiment: Inhibition of 6His-tagged recombinant human full length TSSK1 expressed in baculovirus infected Sf21 cells at 3 uM by filter binding assay relative to control; outline: as §2
# HT-29 = experiment: Antiproliferative activity against human HT-29 cells assessed as reduction in cell viability after 72 hrs by CellTiter-Glo assay; type: functional, cell-based; settings: HT-29, 72 h; outline: as §3
# [17] = target: Ribosomal protein S6 kinase alpha-4 (Homo sapiens, UniProt O75676); experiment: Inhibition of N-terminal His6-tagged recombinant human MSK2 (2 to end residues) expressed in baculovirus infected Sf21 cells by filter binding assay
# [18] = Antitumor activity against mouse NIH-3T3/LISN cells implanted in nu/nu CD-1 mouse assessed as reduction in tumor growth at 30 mg/kg, po for 21 days relative to control; type: functional; settings: 504 h, time 21 day, read-out: TGI
# Outline: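 Exponentially growing cells implanted s.c. in the right flank of 8–10-wk-old female athymic nu/nu CD-1 mice. At 150–200 mm3, block-randomized by tumor size into groups of eight. Oral dosing once or twice daily for 21 d; vehicle 20% sulfobutylether-β-cyclodextrin, pH 3.5. Calipers twice weekly; volume = length×width²/2. Growth inhibition = 100×[1 − treated growth/vehicle growth].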
# [19] = target: Vascular endothelial growth factor receptor 3 (Homo sapiens, UniProt P35916); experiment: Inhibition of N-terminal GST-tagged recombinant human Flt4 (800 to end residues) expressed in baculovirus infected Sf21 cells by filter binding assay
# [20] = target: Insulin-like growth factor 1 receptor (Homo sapiens, UniProt P08069); experiment: Inhibition of N-terminal 6His-tagged recombinant human IGF-1R (959 to end residues) expressed in baculovirus infected Sf21 cells by filter binding assay
# SK-N-MC = experiment: Antiproliferative activity against human SK-N-MC cells assessed as reduction in cell viability after 72 hrs by CellTiter-Glo assay; type: functional, cell-based; outline: as §3
# Chain of Protein kinase C epsilon type (Q02156 whole entry): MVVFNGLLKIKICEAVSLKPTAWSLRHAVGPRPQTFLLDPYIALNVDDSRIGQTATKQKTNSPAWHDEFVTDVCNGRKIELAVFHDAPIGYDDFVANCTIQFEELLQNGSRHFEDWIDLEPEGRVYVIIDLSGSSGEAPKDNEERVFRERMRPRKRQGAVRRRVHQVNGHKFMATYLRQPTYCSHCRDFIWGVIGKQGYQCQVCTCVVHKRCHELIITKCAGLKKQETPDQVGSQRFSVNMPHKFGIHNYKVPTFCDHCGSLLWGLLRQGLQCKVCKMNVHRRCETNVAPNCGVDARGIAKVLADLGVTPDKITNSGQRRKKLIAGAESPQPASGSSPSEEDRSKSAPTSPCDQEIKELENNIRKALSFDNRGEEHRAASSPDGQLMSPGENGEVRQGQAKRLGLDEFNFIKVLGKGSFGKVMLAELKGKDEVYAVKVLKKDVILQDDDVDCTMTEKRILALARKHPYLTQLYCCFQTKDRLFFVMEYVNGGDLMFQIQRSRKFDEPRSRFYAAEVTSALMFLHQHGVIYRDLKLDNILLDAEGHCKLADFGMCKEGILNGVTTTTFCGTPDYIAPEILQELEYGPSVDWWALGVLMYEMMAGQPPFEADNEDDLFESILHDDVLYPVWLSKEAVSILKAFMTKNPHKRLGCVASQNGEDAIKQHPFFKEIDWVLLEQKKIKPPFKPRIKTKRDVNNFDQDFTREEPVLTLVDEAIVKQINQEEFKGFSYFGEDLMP
# Chain of Serine/threonine-protein kinase TAO2 (Homo sapiens) (Q9UL54 whole entry): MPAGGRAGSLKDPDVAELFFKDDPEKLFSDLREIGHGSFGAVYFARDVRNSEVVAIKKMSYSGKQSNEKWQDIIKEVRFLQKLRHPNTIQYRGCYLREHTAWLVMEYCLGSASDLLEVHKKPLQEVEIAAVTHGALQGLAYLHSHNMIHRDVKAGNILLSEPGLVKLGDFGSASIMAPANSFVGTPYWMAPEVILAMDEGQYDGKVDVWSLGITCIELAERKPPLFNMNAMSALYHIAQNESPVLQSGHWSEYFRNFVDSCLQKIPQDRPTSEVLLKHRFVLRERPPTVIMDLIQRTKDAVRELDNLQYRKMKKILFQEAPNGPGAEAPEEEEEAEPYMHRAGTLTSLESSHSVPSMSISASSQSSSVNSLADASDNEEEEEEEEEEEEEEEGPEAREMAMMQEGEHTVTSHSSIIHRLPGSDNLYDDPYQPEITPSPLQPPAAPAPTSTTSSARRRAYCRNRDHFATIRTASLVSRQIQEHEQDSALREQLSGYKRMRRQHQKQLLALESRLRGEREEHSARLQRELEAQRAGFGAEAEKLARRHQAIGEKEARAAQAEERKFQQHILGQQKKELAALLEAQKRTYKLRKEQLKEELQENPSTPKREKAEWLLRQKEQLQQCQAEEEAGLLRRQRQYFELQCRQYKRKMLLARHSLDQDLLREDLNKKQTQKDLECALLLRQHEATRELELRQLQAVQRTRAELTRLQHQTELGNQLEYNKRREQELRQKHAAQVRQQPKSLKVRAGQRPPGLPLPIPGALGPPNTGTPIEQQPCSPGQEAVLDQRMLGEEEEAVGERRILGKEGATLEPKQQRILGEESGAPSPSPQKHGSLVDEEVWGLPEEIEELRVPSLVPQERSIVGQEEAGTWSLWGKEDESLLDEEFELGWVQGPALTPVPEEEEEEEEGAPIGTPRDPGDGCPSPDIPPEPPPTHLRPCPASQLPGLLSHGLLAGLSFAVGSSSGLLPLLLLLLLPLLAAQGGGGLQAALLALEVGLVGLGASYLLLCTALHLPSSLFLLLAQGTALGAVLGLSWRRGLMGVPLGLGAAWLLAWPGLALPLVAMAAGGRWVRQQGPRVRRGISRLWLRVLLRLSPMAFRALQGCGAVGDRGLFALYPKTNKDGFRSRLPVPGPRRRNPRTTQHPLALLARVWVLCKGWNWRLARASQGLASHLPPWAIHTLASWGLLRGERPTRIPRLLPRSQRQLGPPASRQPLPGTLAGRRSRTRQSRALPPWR
# Chain of Insulin-like growth factor 1 receptor (P08069 31-736 limits assumed): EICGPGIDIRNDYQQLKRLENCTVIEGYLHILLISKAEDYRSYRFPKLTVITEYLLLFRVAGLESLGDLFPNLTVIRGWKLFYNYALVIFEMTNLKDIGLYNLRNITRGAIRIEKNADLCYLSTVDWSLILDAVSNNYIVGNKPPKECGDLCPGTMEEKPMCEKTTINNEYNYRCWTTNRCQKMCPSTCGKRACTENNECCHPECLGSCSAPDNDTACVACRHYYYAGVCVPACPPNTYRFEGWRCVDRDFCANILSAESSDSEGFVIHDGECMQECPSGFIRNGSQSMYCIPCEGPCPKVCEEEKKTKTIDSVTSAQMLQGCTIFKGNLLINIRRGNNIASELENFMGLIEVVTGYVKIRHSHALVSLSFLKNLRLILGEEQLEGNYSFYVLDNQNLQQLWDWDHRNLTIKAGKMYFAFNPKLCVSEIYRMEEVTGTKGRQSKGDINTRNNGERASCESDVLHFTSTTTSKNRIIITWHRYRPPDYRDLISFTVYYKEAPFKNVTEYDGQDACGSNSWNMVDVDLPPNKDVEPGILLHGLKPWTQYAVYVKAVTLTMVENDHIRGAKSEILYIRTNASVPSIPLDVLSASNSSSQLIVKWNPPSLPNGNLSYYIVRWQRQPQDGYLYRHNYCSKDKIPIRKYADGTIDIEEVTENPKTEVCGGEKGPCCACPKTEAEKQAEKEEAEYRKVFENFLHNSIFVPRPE
# Chain of Insulin-like growth factor 1 receptor (P08069 741-1367 limits assumed): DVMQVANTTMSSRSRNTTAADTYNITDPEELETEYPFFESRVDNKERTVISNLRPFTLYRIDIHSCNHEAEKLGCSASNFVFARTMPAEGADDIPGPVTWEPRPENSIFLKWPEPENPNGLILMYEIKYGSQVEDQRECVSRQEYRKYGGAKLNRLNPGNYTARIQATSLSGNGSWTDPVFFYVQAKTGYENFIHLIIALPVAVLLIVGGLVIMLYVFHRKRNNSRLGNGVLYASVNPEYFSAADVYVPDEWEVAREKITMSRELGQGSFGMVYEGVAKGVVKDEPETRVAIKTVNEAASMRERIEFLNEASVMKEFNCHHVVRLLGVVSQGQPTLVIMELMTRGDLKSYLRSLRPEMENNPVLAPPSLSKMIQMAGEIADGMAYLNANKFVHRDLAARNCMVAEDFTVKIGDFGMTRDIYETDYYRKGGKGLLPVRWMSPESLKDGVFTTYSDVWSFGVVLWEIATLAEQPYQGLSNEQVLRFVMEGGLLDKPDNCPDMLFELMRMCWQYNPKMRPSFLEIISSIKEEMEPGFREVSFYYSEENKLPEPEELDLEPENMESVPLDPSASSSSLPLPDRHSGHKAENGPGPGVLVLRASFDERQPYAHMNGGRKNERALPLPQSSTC
# Chain of Glycogen synthase kinase-3 alpha (Homo sapiens) (P49840 2-483 limits assumed): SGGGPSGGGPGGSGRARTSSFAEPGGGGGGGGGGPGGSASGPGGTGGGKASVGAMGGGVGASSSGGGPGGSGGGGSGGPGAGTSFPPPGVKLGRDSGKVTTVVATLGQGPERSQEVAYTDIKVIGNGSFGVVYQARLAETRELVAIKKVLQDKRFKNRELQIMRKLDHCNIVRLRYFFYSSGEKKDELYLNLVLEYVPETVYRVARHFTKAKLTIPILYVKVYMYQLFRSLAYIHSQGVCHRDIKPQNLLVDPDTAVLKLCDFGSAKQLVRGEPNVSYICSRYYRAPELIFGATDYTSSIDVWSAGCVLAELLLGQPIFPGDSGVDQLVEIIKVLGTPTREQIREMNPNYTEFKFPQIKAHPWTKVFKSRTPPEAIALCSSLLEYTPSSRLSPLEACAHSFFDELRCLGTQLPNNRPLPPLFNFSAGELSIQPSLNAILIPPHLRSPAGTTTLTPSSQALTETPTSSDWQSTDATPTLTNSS
# Chain of Ribosomal protein S6 kinase alpha-4 (O75676 whole entry): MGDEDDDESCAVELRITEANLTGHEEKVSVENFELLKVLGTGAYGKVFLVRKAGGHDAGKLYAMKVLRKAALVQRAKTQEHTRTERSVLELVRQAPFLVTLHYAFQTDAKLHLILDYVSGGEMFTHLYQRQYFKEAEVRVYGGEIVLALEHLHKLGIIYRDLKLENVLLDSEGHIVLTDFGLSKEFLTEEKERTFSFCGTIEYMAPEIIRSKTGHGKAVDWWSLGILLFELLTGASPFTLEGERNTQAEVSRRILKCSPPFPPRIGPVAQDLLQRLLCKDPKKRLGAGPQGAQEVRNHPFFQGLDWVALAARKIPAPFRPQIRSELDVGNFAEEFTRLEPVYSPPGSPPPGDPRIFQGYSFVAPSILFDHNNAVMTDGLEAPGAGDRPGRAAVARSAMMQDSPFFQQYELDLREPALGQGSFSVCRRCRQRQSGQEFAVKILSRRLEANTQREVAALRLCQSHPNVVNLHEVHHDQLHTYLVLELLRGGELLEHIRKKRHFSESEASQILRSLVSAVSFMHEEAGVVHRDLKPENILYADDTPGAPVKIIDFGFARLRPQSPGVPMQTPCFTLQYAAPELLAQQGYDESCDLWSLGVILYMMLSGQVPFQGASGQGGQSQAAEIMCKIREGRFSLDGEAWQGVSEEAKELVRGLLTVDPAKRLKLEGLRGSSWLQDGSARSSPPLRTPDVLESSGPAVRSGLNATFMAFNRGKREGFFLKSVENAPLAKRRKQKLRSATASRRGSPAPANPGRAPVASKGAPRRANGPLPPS
# Chain of Activin receptor type-1B (Homo sapiens) (P36896 whole entry): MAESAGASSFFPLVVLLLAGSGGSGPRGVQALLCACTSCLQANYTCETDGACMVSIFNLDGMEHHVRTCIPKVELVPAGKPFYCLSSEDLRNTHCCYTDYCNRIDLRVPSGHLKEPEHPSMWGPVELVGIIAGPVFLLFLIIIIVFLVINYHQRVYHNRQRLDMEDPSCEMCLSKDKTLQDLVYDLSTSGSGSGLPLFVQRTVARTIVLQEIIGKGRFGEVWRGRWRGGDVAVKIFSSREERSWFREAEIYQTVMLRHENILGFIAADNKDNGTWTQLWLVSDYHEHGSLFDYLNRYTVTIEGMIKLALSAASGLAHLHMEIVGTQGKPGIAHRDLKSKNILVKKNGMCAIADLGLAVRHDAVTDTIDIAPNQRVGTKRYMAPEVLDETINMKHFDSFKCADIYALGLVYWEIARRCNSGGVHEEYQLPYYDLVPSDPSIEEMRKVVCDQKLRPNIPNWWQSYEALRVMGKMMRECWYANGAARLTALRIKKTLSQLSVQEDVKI
smiles,measurement,setting,value
CCc1cc(Nc2nccc(-c3c(-c4ccc(OC)c(C(=O)Nc5c(F)cccc5F)c4)nc4ccccn34)n2)c(OC)cc1N1CCC(N2CCN(S(C)(=O)=O)CC2)CC1,inhibition,[1],-10%
same,IC50,[2],> 10 µM
same,inhibition,[3],10%
same,inhibition,[4],1%
same,IC50,[5],3.2 µM
same,inhibition,[6],0%
same,Activity,MCF7,Active
same,IC50,KMS-12-BM,0.113 µM
same,inhibition,[7],4%
same,inhibition,[8],21%
same,inhibition,[9],34%
same,inhibition,[10],4%
same,inhibition,Homo sapiens,-10%
same,inhibition,[11],-10%
same,inhibition,[12],-8%
same,inhibition,[13],1%
same,IC50,[14],10 µM
same,inhibition,[15],-10%
same,inhibition,[16],11%
same,IC50,HT-29,0.104 µM
same,IC50,[17],3.64 µM
same,inhibition in vivo at 30 mg/kg,[18],56%
same,IC50,[19],0.159 µM
same,IC50,[20],0.058 µM
same,IC50,SK-N-MC,0.043 µM
